The results in this text go back to ChEMBL document CHEMBL4270612, “Discovery of dual GyrB/ParE inhibitors active against Gram-negative bacteria” (Eur J Med Chem, 2018).

In brackets after ≈: the same amount, converted by molar mass.

The first data set concerns the target DNA gyrase subunit B (Escherichia coli, UniProt P0AES6). The data set is described as follows: Inhibition of Escherichia coli GyrB (1 to 220 residues) expressed in Escherichia coli BL21(DE3).
Conditions: not given
Broadly, the IC50 is the concentration that gives 50% inhibition. The low end stands for inhibition by little substance, the high end for a need for much substance. Consider `CCNC(=O)Nc1cc(-c2nc(C(F)(F)F)cs2)c(-c2cc(C(=O)O)cnc2N2C3CCC2CN(C)C3)cn1`, for which the IC50 stood at 6 nM.
Still for that read-out and setting: in the case of `CCNC(=O)Nc1cc(-c2nc(C(F)(F)F)cs2)c(-c2cc3ncccc3nc2N2CCN(C)CC2)cn1` it was 3 nM; in that of `CCNC(=O)Nc1cc(-c2nc(C(F)(F)F)cs2)c(-c2cc(-c3nnn[nH]3)cnc2N2C3CCC2CN(C)C3)cn1`, 9 nM; in that of `CCNC(=O)Nc1cc(-c2nc(C(F)(F)F)cs2)c(-c2cc3ncccc3nc2N2C3CC2CN(C)C3)cn1`, 5 nM.

The target in a further data set is DNA topoisomerase 4 subunit B (Escherichia coli K-12, UniProt P20083). The experiment in a line: Inhibition of Escherichia coli ParE.
Sequence of DNA topoisomerase 4 subunit B (P20083 whole entry): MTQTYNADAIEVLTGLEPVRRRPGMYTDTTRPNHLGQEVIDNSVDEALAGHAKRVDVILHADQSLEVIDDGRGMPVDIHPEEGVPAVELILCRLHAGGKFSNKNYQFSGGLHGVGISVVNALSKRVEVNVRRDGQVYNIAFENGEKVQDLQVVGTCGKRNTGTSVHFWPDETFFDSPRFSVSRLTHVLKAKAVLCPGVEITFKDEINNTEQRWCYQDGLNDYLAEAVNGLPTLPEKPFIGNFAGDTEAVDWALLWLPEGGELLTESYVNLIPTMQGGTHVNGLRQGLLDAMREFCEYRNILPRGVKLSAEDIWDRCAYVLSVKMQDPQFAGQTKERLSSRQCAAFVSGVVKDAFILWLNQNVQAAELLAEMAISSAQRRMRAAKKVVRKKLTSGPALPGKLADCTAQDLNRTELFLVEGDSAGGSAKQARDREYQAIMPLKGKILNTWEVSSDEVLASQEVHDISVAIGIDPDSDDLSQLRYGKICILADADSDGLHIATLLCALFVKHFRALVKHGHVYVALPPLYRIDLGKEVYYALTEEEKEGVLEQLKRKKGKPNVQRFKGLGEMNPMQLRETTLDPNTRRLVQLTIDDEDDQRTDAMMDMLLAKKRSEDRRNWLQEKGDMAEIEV
Conditions: not given
Take `CCNC(=O)Nc1cc(-c2nc(C(F)(F)F)cs2)c(-c2cc(C(=O)O)cnc2N2C3CCC2CN(C)C3)cn1`: the IC50 is 8 nM.
Regarding `CCNC(=O)Nc1cc(-c2nc(C(F)(F)F)cs2)c(-c2cc3ncccc3nc2N2CCN(C)CC2)cn1`, the concentration for half-maximal inhibition (IC50) is 400 nM.
On to `CCNC(=O)Nc1cc(-c2nc(C(F)(F)F)cs2)c(-c2cc(-c3nnn[nH]3)cnc2N2C3CCC2CN(C)C3)cn1`, for which half-maximal inhibition (IC50) required 4 nM.
On the same count and under the same terms, for `CCNC(=O)Nc1cc(-c2nc(C(F)(F)F)cs2)c(-c2cc3ncccc3nc2N2C3CC2CN(C)C3)cn1` the value was 200 nM.

For a further data set, the system named is Pseudomonas aeruginosa. The data set is described as follows: Antibacterial activity against Pseudomonas aeruginosa PAO1 after 24 hrs by broth microdilution method. The class given is functional. The following applies: PAO1, 24 h. In a few lines:
(§1)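 Broth microdilution per CLSI. Bacterial suspension adjusted to 1×10^6 CFU/mL in cation-adjusted Mueller–Hinton broth and mixed 1:1 with 2-fold serial compound dilutions. Final DMSO 2.5% v/v. Plates incubated at 35 °C with shaking at 140 rpm for 24 h.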
The term MIC denotes the lowest concentration found to suppress growth. In turn, `CCNC(=O)Nc1cc(-c2nc(C(F)(F)F)cs2)c(-c2cc(C(=O)O)cnc2N2C3CCC2CN(C)C3)cn1` returned an MIC of 9 µg/mL (≈ 16 µM).
On the same count and under the same terms, in the case of `CCNC(=O)Nc1cc(-c2nc(C(F)(F)F)cs2)c(-c2cc3ncccc3nc2N2CCN(C)CC2)cn1` it was above 100 µg/mL.
On the same count and under the same terms, for `CCNC(=O)Nc1cc(-c2nc(C(F)(F)F)cs2)c(-c2cc(-c3nnn[nH]3)cnc2N2C3CCC2CN(C)C3)cn1` the value was above 50 µg/mL; for `CCNC(=O)Nc1cc(-c2nc(C(F)(F)F)cs2)c(-c2cc3ncccc3nc2N2C3CC2CN(C)C3)cn1`, above 60 µg/mL.

The subject of another data set is Pseudomonas aeruginosa. The data set is described as follows: Antibacterial activity against Pseudomonas aeruginosa harboring MexABCDXY deletion mutant after 24 hrs by broth microdilution method. The class given is functional.
Conditions: not given
The procedure, abridged: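 Broth microdilution per CLSI. Bacterial suspensions adjusted to 1×10^6 CFU/mL in cation-adjusted Mueller–Hinton broth, mixed 1:1 with 2-fold serial compound dilutions (final DMSO 2.5% v/v). Incubation 35 °C, 140 rpm, 24 h.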
(Dilution methods test growth across graded concentrations, often in twofold steps.)
On to `CCNC(=O)Nc1cc(-c2nc(C(F)(F)F)cs2)c(-c2cc(C(=O)O)cnc2N2C3CCC2CN(C)C3)cn1`, for which it took 4.48 µg/mL (≈ 7.98 µM) to inhibit growth (MIC).
On the same count and under the same terms, for `CCNC(=O)Nc1cc(-c2nc(C(F)(F)F)cs2)c(-c2cc3ncccc3nc2N2CCN(C)CC2)cn1` the value was 1.08 µg/mL (≈ 1.99 µM); for `CCNC(=O)Nc1cc(-c2nc(C(F)(F)F)cs2)c(-c2cc(-c3nnn[nH]3)cnc2N2C3CCC2CN(C)C3)cn1`, above 50 µg/mL; for `CCNC(=O)Nc1cc(-c2nc(C(F)(F)F)cs2)c(-c2cc3ncccc3nc2N2C3CC2CN(C)C3)cn1`, 1.1 µg/mL (≈ 1.98 µM).

For the next data set, the system named is Escherichia coli. The data set is described as follows: Antibacterial activity against Escherichia coli after 24 hrs by broth microdilution method. The class given is functional.
Conditions: not given
The procedure, abridged: as §1
For the molecule `CCNC(=O)Nc1cc(-c2nc(C(F)(F)F)cs2)c(-c2cc(C(=O)O)cnc2N2C3CCC2CN(C)C3)cn1`, inhibition of growth (MIC) required 9 µg/mL (≈ 16 µM).
`CCNC(=O)Nc1cc(-c2nc(C(F)(F)F)cs2)c(-c2cc3ncccc3nc2N2CCN(C)CC2)cn1` gave an MIC of 16.8 µg/mL (≈ 31 µM).
Same read-out and setting: for `CCNC(=O)Nc1cc(-c2nc(C(F)(F)F)cs2)c(-c2cc(-c3nnn[nH]3)cnc2N2C3CCC2CN(C)C3)cn1` the value was above 50 µg/mL.
The same measure, in the same setting: in the case of `CCNC(=O)Nc1cc(-c2nc(C(F)(F)F)cs2)c(-c2cc3ncccc3nc2N2C3CC2CN(C)C3)cn1` it was 17.2 µg/mL (≈ 31 µM).

In a further data set the test system is Escherichia coli. The data set is described as follows: Antibacterial activity against tolC deficient Escherichia coli after 24 hrs by broth microdilution method. Type of data set: functional.
Conditions: not given
In a few lines: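 Broth microdilution per CLSI guidelines. Inoculum adjusted to 1×10^6 CFU/mL in cation-adjusted Mueller–Hinton broth, added 1:1 to 2-fold serial compound dilutions; final DMSO 2.5% v/v. Plates incubated 35 °C, 140 rpm, 24 h.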
`CCNC(=O)Nc1cc(-c2nc(C(F)(F)F)cs2)c(-c2cc(C(=O)O)cnc2N2C3CCC2CN(C)C3)cn1` returned a minimum inhibitory concentration (MIC) of 1.12 µg/mL (≈ 1.99 µM).
Same read-out and setting: for `CCNC(=O)Nc1cc(-c2nc(C(F)(F)F)cs2)c(-c2cc3ncccc3nc2N2CCN(C)CC2)cn1` the value was 1.08 µg/mL (≈ 1.99 µM); for `CCNC(=O)Nc1cc(-c2nc(C(F)(F)F)cs2)c(-c2cc(-c3nnn[nH]3)cnc2N2C3CCC2CN(C)C3)cn1`, 36 µg/mL (≈ 61.5 µM); for `CCNC(=O)Nc1cc(-c2nc(C(F)(F)F)cs2)c(-c2cc3ncccc3nc2N2C3CC2CN(C)C3)cn1`, 2.21 µg/mL (≈ 3.98 µM).

Tested on in another data set: not listed separately
The experiment in a line: Dissociation constant, acidic pKa of compound by pH metric method. Type of data set: physicochemical.
Conditions: not given
In a few lines: (§2)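 Potentiometric (pH-metric) titration on an automated titrator, Gold Standard pH metric assay, run in triplicate.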
What is called pKa is the pH at which an ionisable group is half protonated. Higher therefore signals a weaker acid or stronger base. In turn, `CCNC(=O)Nc1cc(-c2nc(C(F)(F)F)cs2)c(-c2cc(C(=O)O)cnc2N2C3CCC2CN(C)C3)cn1` yielded a pKa of 3.5.
For the molecule `CCNC(=O)Nc1cc(-c2nc(C(F)(F)F)cs2)c(-c2cc(-c3nnn[nH]3)cnc2N2C3CCC2CN(C)C3)cn1`, the pKa amounted to 3.6.

Tested on in the next data set: not listed separately
The experiment in a line: Dissociation constant, basic pKa of compound by pH metric method. Type of data set: physicochemical.
Conditions: not given
In a few lines:
as §2
On to `CCNC(=O)Nc1cc(-c2nc(C(F)(F)F)cs2)c(-c2cc(C(=O)O)cnc2N2C3CCC2CN(C)C3)cn1`, for which the pKa was determined as 7.4.
The same measure, in the same setting: for `CCNC(=O)Nc1cc(-c2nc(C(F)(F)F)cs2)c(-c2cc(-c3nnn[nH]3)cnc2N2C3CCC2CN(C)C3)cn1` the value was 7.8.

Tested on in another data set: not listed separately
The experiment in a line: Dissociation constant, pKa of compound by pH metric method. The class given is physicochemical.
Conditions: not given
In a few lines: as §2
Molecule `CCNC(=O)Nc1cc(-c2nc(C(F)(F)F)cs2)c(-c2cc3ncccc3nc2N2CCN(C)CC2)cn1` came in with a pKa of 7.4.
The same measure, in the same setting: in the case of `CCNC(=O)Nc1cc(-c2nc(C(F)(F)F)cs2)c(-c2cc3ncccc3nc2N2C3CC2CN(C)C3)cn1` it was 7.6.

Tested on in the next data set: not listed separately
The data set is described as follows: Growth inhibition of human A549 cells.
Conditions: not given
Type of data set: cell-based.
As usually defined, the GI50 is the concentration at which growth is held to half of that of the control. Higher therefore signals less potent growth inhibition. In the case of `CCNC(=O)Nc1cc(-c2nc(C(F)(F)F)cs2)c(-c2cc(C(=O)O)cnc2N2C3CCC2CN(C)C3)cn1`, the GI50 is above 50000 nM.
On the same count and under the same terms, in the case of `CCNC(=O)Nc1cc(-c2nc(C(F)(F)F)cs2)c(-c2cc3ncccc3nc2N2CCN(C)CC2)cn1` it was above 50000 nM; in that of `CCNC(=O)Nc1cc(-c2nc(C(F)(F)F)cs2)c(-c2cc3ncccc3nc2N2C3CC2CN(C)C3)cn1`, above 50000 nM.
